pEC50: −log10 of the molar value. Activity calls are given as the source filed them. No cut-off for these calls is given here.
How the values were obtained:
[1] = Therapeutic index, TC50 for human CEM174 cells to EC50 for SIV-induced syncytium in human CEM174 cells; type: cell-based; settings: read-out: TI
How it was run: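 Ratio TC₅₀/EC₅₀. TC₅₀ comes from the MTT proliferation assay in uninfected CEM174 cells. EC₅₀ comes from microscopic scoring of syncytia in CEM174 cells infected with 100 TCID₅₀ SIV per well. Both were run over 5 days at 37 °C, 5% CO₂.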

[2] = Cytotoxicity against mock-infected human CEM174 cells after 5 days by MTT assay; type: cell-based; settings: read-out: TC50
How it was run: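 Uninfected CEM174 cells handled as in the antiviral assay (1 × 10⁵ cells/mL, compound dilutions, 5 days, 37 °C, 5% CO₂). Proliferation read by MTT reduction. TC₅₀ = concentration inhibiting cell proliferation by 50%.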

[3] = molecular target: Structural capsid protein (Human immunodeficiency virus 1) (UniProt Q76129); assay: Binding affinity to HIV1 capsid protein assessed as viral capsid assembly rate at 1 mM by ultraviolet spectrophotometry (RVb= 60.56 +/- 3.77 milliOD/min)
Structural capsid protein (Human immunodeficiency virus 1), sequence (Q76129 as listed by the source): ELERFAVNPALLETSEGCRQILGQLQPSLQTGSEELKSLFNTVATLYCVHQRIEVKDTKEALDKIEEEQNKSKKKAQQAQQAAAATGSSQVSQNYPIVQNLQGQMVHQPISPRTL

[4] = system: Simian immunodeficiency virus; assay: Antiviral activity against SIV-induced syncytium in human CEM174 cells assessed as inhibition of virus-induced cytopathogenicity after 5 days; type: functional, organism-based; settings: CEM174, 120 h
How it was run: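 CEM174 cells at 1 × 10⁵ cells/mL in 96-well format, infected with 100 TCID₅₀ SIV per well alongside serial dilutions of compound. Incubated 5 days at 37 °C, 5% CO₂, humidified. Syncytium (giant cell) formation scored microscopically. EC₅₀ = concentration protecting cells 50% against SIV cytopathogenicity.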

[5] = molecular target: Structural capsid protein (Human immunodeficiency virus 1) (UniProt Q76129); assay: Binding affinity to HIV1 capsid protein assessed as inhibition of viral capsid assembly at 1 mM after 600 mins by turbidity-based ultraviolet spectrophotometry

Structure (SMILES)	selectivity ratio [1]	CC50 at 120 h [2]	Activity (milli optical density/minute) [3]	pEC50 [4]	inhibition [5]
COc1ccc(C(=O)N[C@@H](Cc2ccc(O)cc2)C(=O)N/N=C/c2ccccc2)cc1	> 21.7	> 100 µM	32.5	5.34	
COc1ccc(C(=O)N[C@H](C(=O)N/N=C/c2ccc(O)cc2)[C@@H](C)O)cc1	> 12.3	> 100 µM	24.9	5.09	
CC[C@@H](C)[C@H](NC(=O)c1ccc(OC)cc1)C(=O)N/N=C/c1ccccc1	10.2	77.9 µM	25.4	5.12	
COc1ccc(C(=O)N[C@@H](Cc2ccc(O)cc2)C(=O)N/N=C/c2ccco2)cc1	3.38	30.6 µM	19.1	5.04	
COc1ccc(C(=O)N[C@@H](Cc2c[nH]cn2)C(=O)N/N=C/c2ccc(O)cc2)cc1	> 31.4	> 100 µM	24.7	5.50	
COc1ccc(C(=O)N[C@H](C(=O)N/N=C/c2ccccc2)[C@H](C)O)cc1	> 130	> 100 µM	21.4	6.11	
CC[C@@H](C)[C@H](NC(=O)c1ccc(OC)cc1)C(=O)N/N=C/c1ccco1	> 58.8	> 100 µM	5.82	5.77	
COc1ccc(/C=N/NC(=O)[C@H](Cc2c[nH]cn2)NC(=O)c2ccc(OC)cc2)cc1	> 244	> 100 µM	3.58	6.39	Active
COc1ccc(C(=O)N[C@@H](Cc2c[nH]cn2)C(=O)N/N=C/c2ccc(C)cc2)cc1	> 64.5	> 100 µM	6.05	5.81	
COc1ccc(C(=O)N[C@@H](Cc2ccc(O)cc2)C(=O)N/N=C/c2ccc(C)cc2)cc1	7.9	41.1 µM	20.4	5.28	
COc1ccc(C(=O)N[C@@H](Cc2ccc(O)cc2)C(=O)N/N=C/c2ccc(O)cc2)cc1	> 12.8	> 100 µM	8.77	5.11	
COc1ccc(C(=O)N[C@@H](Cc2c[nH]cn2)C(=O)N/N=C/c2ccc([N+](=O)[O-])cc2)cc1	> 22.7	> 100 µM	12.6	5.36	
COc1ccc(C(=O)N[C@@H](Cc2c[nH]cn2)C(=O)N/N=C/c2ccc(Cl)cc2)cc1	> 30.6	> 100 µM	8.89	5.49	
CC[C@@H](C)[C@H](NC(=O)c1ccc(OC)cc1)C(=O)N/N=C/c1ccc(C)cc1	> 7.2	> 100 µM	33.4	4.86	inactive
COc1ccc(C(=O)N[C@@H](C)C(=O)N/N=C/c2ccccc2)cc1	> 15.6	> 100 µM		5.19	
COc1ccc(C(=O)N[C@@H](Cc2ccc(O)cc2)C(=O)N/N=C/c2ccc(Cl)cc2)cc1	2.69	40 µM	24.3	4.83	inactive
Cc1ccc(S(=O)(=O)C[C@@H](Cc2ccccc2)C(=O)N/N=C/c2ccc3c(c2)OCO3)cc1				6.77	
COc1ccc(C(=O)N[C@H](C(=O)N/N=C/c2ccc(Cl)cc2)[C@@H](C)O)cc1	> 20.1	> 100 µM	49.5	5.30	
COc1ccc(C(=O)N[C@@H](Cc2c[nH]cn2)C(=O)N/N=C/c2ccccc2)cc1	> 179	> 100 µM	3.26	6.25	Active
COc1ccc(C(=O)N[C@H](C(=O)N/N=C/c2ccccc2)C(C)C)cc1	> 24.5	> 100 µM		5.39	
CC[C@@H](C)[C@H](NC(=O)c1ccc(OC)cc1)C(=O)N/N=C/c1ccc(O)cc1	> 24.1	> 100 µM	30.1	5.38	
COc1ccc(C(=O)N[C@H](C(=O)N/N=C/c2ccc(C)cc2)[C@H](C)O)cc1	> 12.2	> 100 µM	11.9	5.09	
CCC(C)[C@H](NC(=O)c1ccc(OC)cc1)C(=O)N/N=C/c1ccc(Cl)cc1 (mixture of isomers)	> 12.3	> 100 µM	10.2	5.09	
COc1ccc(C(=O)N[C@@H](Cc2c[nH]cn2)C(=O)N/N=C/c2ccco2)cc1	> 11.8	> 100 µM	29.3	5.07	

From ChEMBL document CHEMBL1157643, “SAR and molecular mechanism study of novel acylhydrazone compounds targeting HIV-1 CA” (Bioorg Med Chem, 2010)
